High-throughput results from PubChem BioAssay.
EBI2 antag = EBI2 receptor antagonists, beta-arrestin recruitment, primary screen, cell-based, luminescence, 7a,25-OHC stimulation, uHTS | 7a,25-OHC stimulated | actives 0.81% (n = 360,000) | inhibition, % at 5 µM; in the data active = inhibition above about 38%;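 also: enzyme fragment complementation signal reports receptor beta-arrestin coupling in cells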
APJ antag = antagonists of human apelin receptor APJ, primary screen, CHO-K1 cells, beta-arrestin complementation, luminescence. P35414. inhibition, % at 20 µM. actives 0.32% (n = 330,000). AID 2521, 2010;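 active = inhibition above about 40% at 20 µM, limit read from the data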;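 also: cells challenged with 10 nM apelin-13 agonist together with compound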
Target sequence (P35414 whole entry, looked up): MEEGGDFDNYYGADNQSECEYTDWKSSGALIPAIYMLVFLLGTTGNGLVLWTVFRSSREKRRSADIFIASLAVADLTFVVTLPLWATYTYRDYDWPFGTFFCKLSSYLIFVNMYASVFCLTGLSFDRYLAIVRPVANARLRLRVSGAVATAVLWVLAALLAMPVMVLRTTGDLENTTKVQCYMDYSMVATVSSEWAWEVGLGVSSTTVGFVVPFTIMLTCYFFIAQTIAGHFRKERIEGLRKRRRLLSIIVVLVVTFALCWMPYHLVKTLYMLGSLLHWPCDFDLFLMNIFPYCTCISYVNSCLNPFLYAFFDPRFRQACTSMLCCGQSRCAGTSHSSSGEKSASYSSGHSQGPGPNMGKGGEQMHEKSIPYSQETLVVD
APJ ag = agonists of human apelin receptor APJ, primary screen, CHO-K1 cells, PathHunter beta-arrestin, luminescence; P35414; 0% DMSO wells, 100% apelin; actives 0.11% (n = 330,000); activation, % at 20 µM;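 active = activation more than six SD over the plate average, tested at 20 µM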
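assay system = CHO-K1 APJ beta-arrestin complementation cell line | input = cell density 1000 per well | dosing = compound 20 µM once, DMSO 1% | timing = compound 90 min 25 °C, reagent 1 h | measured by = luminescence from split beta-galactosidase complementation, Galacton Star/Emerald II substrate | read-out basis = APJ agonist activity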
CXCR6 inh = CXCR6 receptor inhibitors, primary screen, cell-based, beta-arrestin, luminescence, CHO-K1 PathHunter, 1536-well. actives 0.36% (n = 360,000). C-X-C chemokine receptor type 6 (Homo sapiens), O00574. inhibition, % at 20 µM; in the data active = inhibition above about 34%, passing the limit was not always enough;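 also: antagonist mode with CXCL16 agonist at 10 nM final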
CCR6 antag = CCR6 receptor antagonists, primary screen, cell-based, CHO-K1, luminescence, beta-arrestin, uHTS | C-C chemokine receptor type 6 (Homo sapiens), P51684 | CHO-K1 CCR6 PathHunter beta-arrestin, CCL20-stimulated | inhibition, % at 20 µM | actives 0.49% (n = 340,000);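 active = compounds whose inhibition of the agonist-driven luminescence signal at 20 µM reaches about 50%, limit read from the data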;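 also: cells stimulated with CCL20 at 14 nM final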
CXCR6 confirm = CXCR6 receptor antagonists, confirmation, cell-based, single concentration, beta-arrestin, luminescence; shares compounds with CXCR6 inh; CHO-K1 CXCR6 PathHunter beta-arrestin; inhibition, % at 20 µM; actives 65% (n = 700); AID 602409, 2012;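 active = mean inhibition over four retests above 40%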;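 also: receptor stimulated with 10 nM CXCL16 agonist; beta-galactosidase fragment complementation upon beta-arrestin recruitment to receptor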
Numbers stand for hits; n = inactive; x = no result given. Shown are actives, neighbours in structure and some others; about 1.5% of the full set was active somewhere.

SMILES	EBI2 antag	APJ antag	APJ ag	CXCR6 inh	CCR6 antag	CXCR6 confirm
COc1cc(N2C(=O)C=CC2=O)ccc1N1C(=O)C=CC1=O	n	x	x	105.5	106.6	46.7
O=C(O)c1cc(-c2ccccc2)n[nH]1	n	n	n	n	n	x
O=C1C(=C(I)I)c2ccccc2-c2ccccc21	n	x	x	43	x	n
CC(C)c1nc(C#N)c(NCCCn2ccnc2)o1	n	n	n	n	n	x
O=C(NCc1ccc(Cl)cc1)C1CCN(C(=O)c2ccco2)CC1	n	n	n	n	n	x
O=C(C#Cc1ccccc1)c1ccccc1	n	x	x	70.6	x	71.8
COC(=O)c1ccc(CN2C(=O)NC3(CCCc4ccccc43)C2=O)o1 (stereo unspecified)	n	n	n	45.9	n	n
Cc1ccc(C)c(SCC(=O)Nc2cccnc2Cl)c1	n	n	n	n	n	x
Oc1ccc(Cl)c2cccnc12	n	x	x	42.7	65.7	60.2
Cc1ccc(C(=O)NC(=S)NNC(=O)c2ccccc2)cc1	n	n	n	n	n	x
Oc1c(Br)cc(Br)cc1C=NCc1ccccc1	n	n	n	40.6	n	51.1
CN(C(=O)c1ccc(NC(=O)Cc2ccc(NC(=O)C3CCN(C(=O)C4CCCCC4)CC3)cc2)cc1)C1CCCC1	n	x	x	n	n	x
COCCCn1c(N)c(-c2nc3ccccc3n2C)c2nc3ccccc3nc21	n	n	n	43	x	65
Cc1cc(C)cc(C(O)c2ncc(-c3cccc(C(F)(F)F)c3)[nH]2)c1 (stereo unspecified)	n	x	x	n	x	x
CC1(C)CC(NC(=O)c2sc3cc(Cl)ccc3c2Cl)CC(C)(C)N1	n	n	n	n	n	x
CCCc1ccc(OC(=O)c2cccs2)cc1	n	n	n	50.1	n	n
C=CCN(CC=C)C(=S)NC(=O)c1ccc(-c2ccccc2)cc1	n	n	n	52.8	x	72.8
CC(C)(C)c1ccc(OCC(=O)Nc2ccncc2)cc1	n	n	n	41	n	n
O=c1[nH][nH]c2c1[C@H](c1ccc(Cl)cc1)O[C@H](C1CCCCC1)C2	n	x	x	n	x	x
CCCS(=O)(=O)N1CCC(C(=O)NCCCOCC)CC1	n	n	n	n	n	x
CCOC(=O)c1sc2nc(SCC(=O)N(CC)CC)n(CCCN3CCCC3=O)c(=O)c2c1C	n	n	n	n	n	x
COC(=O)c1ccc(CCc2cc(O)c(Br)cc2O)cc1	n	x	x	54.9	x	48.6
CCc1ccc(C(O)c2ncc(-c3cccc(OC)c3)[nH]2)cc1 (stereo unspecified)	n	x	x	n	x	x
O=C(CN1CCCCCC1)Nc1ccccc1Cl	n	n	n	n	n	x
O=[N+]([O-])c1cc2oc3c(c2c(C=NCc2ccccc2)c1O)CCCC3	n	n	n	43.8	n	59.4
SMILES	EBI2 antag	APJ antag	APJ ag	CXCR6 inh	CCR6 antag	CXCR6 confirm
O=[N+]([O-])c1ccc(N/N=C/c2sc(N3CCOCC3)nc2-c2ccccc2)c(S(=O)(=O)Nc2ccccc2Cl)c1	n	x	x	54.4	58.2	59.7
CC1S/C(=C(\C#N)C(N)=O)N(c2ccc(F)cc2)C1=O (stereo unspecified)	n	n	n	n	n	x
O=C(/C=C/c1ccc(Cl)cc1)N(c1ccccn1)C1CCCCC1	n	n	n	59.1	n	n
O=C(NC(=S)N(CCc1ccccc1)CCc1ccccc1)c1ccco1	n	n	n	38.8	x	50.1
Cc1ccc(S(=O)(=O)Nc2ccc(-n3cnnn3)cc2)c(C)c1	n	n	n	n	n	x
O=C1NC[C@H](c2ccccc2)OC(=O)[C@@H](Cc2ccc(F)cc2)CC/C=C/C[C@@H]1CC(=O)N(CCO)Cc1ccccc1	n	x	x	55.1	61.8	45.0
CCOC(=O)C1=C(c2ccccc2)NC(N)=NC1c1ccc(OCc2ccc(C(=O)OC)cc2)cc1 (stereo unspecified)	n	n	n	35	n	n
CCOc1ccc(NCc2cc3c(C(C)(C)C)nn(-c4ccccc4)c3[nH]c2=O)cc1	n	n	n	47.7	n	n
CC(=O)c1cccc(NC(=O)CNC(=O)c2sc3ccccc3c2Cl)c1	n	n	n	n	n	x
CCCC[C@@H]1CNC(=O)C(=O)N1CCCC	n	x	x	n	x	x
O=C(NC(=S)N(Cc1ccccc1)Cc1ccccc1)c1ccccc1F	n	n	n	36.1	n	n
NNC(=O)c1cccc(COc2ccc3c(c2)CCC3)c1	n	n	n	49	n	n
CCC(=O)Nc1ccc(N2CCN(C(=O)c3cccs3)CC2)cc1	n	n	n	n	n	x
CN(C)c1ccc(C=c2c3ccccc3n3c2cc(-c2ccc(Cl)cc2)[n+]3C)cc1	n	x	x	n	n	x
COc1ccc(C(=O)/C=C/Sc2nc3ccccc3o2)cc1	n	n	n	46	62	45
O=c1[nH]nc(-c2ccc(F)cc2)cc1Cc1ccccc1	n	n	n	n	n	x
C=CCN(CC=C)C(=S)NC(=O)c1ccc(C)c(Br)c1	n	n	n	48.9	n	54.4
COc1ccc(C(=O)/C(=C\c2ccco2)N2C=CC=CC2=C(C#N)C#N)cc1	54	86	n	84	100	103
O=C(N/N=C/c1ccc([N+](=O)[O-])o1)c1sc2ccccc2c1Cl	n	n	n	41.0	n	43.5
COc1ccc(/C=C(/C(=O)c2cccs2)N2C=CC=CC2=C(C#N)C#N)cc1	n	x	x	62	84	57
COC(=O)c1sc(S(=O)(=O)NC(C)C(=O)O)c(C(=O)OC)c1C (stereo unspecified)	n	n	n	n	n	x
COc1ccc(CC2SC(=Nc3ccc(F)cc3)NC2=O)cc1 (stereo unspecified)	n	n	n	n	n	x
CN(C)CC1CC/C(=C\c2ccc(O)cc2)C1=O (stereo unspecified)	n	x	x	75	86	77
Clc1ccc(-c2nc3c4ccccc4ccn3c2Cc2ccccc2)cc1	n	x	x	44	x	n
Cc1ccc2nc(SCCC(=O)O)cc(C)c2c1	n	n	n	n	n	x
COc1ccc(C=Cc2ccc3ccccc3n2)c(OC)c1	n	x	x	n	x	x
COC(=O)c1cc([N+](=O)[O-])c(-n2cncn2)c([N+](=O)[O-])c1	n	x	x	79.1	96.8	95.8
CN(CC(=O)Nc1cc(S(=O)(=O)N2CCCC2)ccc1Cl)Cc1cccs1	n	n	n	29	n	52
CCc1ccc(C(=O)NNc2ccc(F)cc2)cc1	n	n	n	n	n	x
Cc1ccc(S(=O)(=O)N2CCCN(Cc3nc4ccccc4c(=O)[nH]3)CC2)cc1	n	n	n	n	n	x
